Source: PubChem (several laboratories)
T cell modulator: modulators of CD8 T cell-vesicle binding, primary screen, mouse 2C CD8+ T cells, flow cytometry; response (vesicle binding), % at 7 µM; 2C CD8+ T cell-vesicle binding; active compounds read low; 330,000 compounds, 0.068% hits;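 active = response, share of CD8 T cells binding vesicles, and their 90th percentile fluorescence all below set limits, cut at about 80% in these data, passing the limit was not always enough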;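 also: values below 100% mean blocked vesicle binding to the CD8+ T cells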
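incubation = binding step 1.5 h, 37 °C, antibody labelling 20 min, ice | test system = 2C mouse CD8+ T cells | read-out basis = percent CD8+ FL2 mean versus row control | controls = Peptide-free naked vesicles (low) and QL9 vesicles with 0.7% DMSO vehicle (high) | detection = flow cytometry of vesicle-bound cells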
SUMO HTRF inh: inhibitors of in vitro SUMOylation cascade, primary screen, biochemical, HTRF, uHTS; AID 2006, 2009; inhibition, % at 35 µM; HTRF SUMOylation assay, SAE1/SAE2 + UBC9; 290,000 compounds, 0.36% hits; in the data active = inhibition above about 50%, passing the limit was not always enough
pCIP destab: p/CIP-EGFP fusion destabilizers, primary screen, fluorescence, F442A cells; 16 h; decrease of EGFP signal, % at 10 µM; 290,000 compounds, 0.01% hits; Q05BA5;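 active = EGFP signal decrease of at least 30% at 10 µM or well 3 SD below plate mean, unless failing retest; inactive = the rest, including hits failing retest or dose response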
IMP-1 inh-1: IMP-1 metallo-beta-lactamase inhibitors, primary screen, biochemical, epi-absorbance readout, Pseudomonas aeruginosa enzyme | inhibition, % at 5.6 µM | metallo-beta-lactamase IMP-1 (Pseudomonas aeruginosa) | 290,000 compounds, 0.45% hits | purified IMP-1, nitrocefin hydrolysis, epi-absorbance fluorescence | AID 1556, 2009;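 active = inhibition above the mean plus 3 SD of all compounds in the same screening run, cut at about 4.5% in these data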;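 also: 0% = IMP-1 with DMSO and 100% = DMSO wells lacking enzyme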
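system = purified recombinant IMP-1 beta-lactamase | amount = 0.2 nM IMP-1, as dispensed | medium = HEPES buffer pH 7.1 with ZnSO4 and Brij 35 | times = 25 °C, 15 min preincubation, 25 min reaction | detection = plate fluorescence quenching by hydrolysis product, ex 480/em 530 nm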
VIM-2 inhibitor: VIM-2 metallo-beta-lactamase inhibitors, primary screen, biochemical, epi-absorbance readout, Pseudomonas aeruginosa enzyme; purified VIM-2, nitrocefin hydrolysis, epi-absorbance fluorescence; inhibition, % at 5.6 µM; 290,000 compounds, 0.89% hits; AID 1527, 2009;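 active = inhibition above the mean of all tested compounds plus 3 SD, cutoff set per screening run, cut at about 7.5% in these data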;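 also: red hydrolysis product quenches plate fluorescence so inhibitors raise well fluorescence; 0% = enzyme with DMSO and 100% = DMSO without enzyme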
Fh CTSL1 inh: Fasciola hepatica cathepsin L1 inhibitors, primary screen, counter-screen for PFM18AAP inhibitor project, biochemical, QFRET, fluorogenic peptide substrate; recombinant F. hepatica cathepsin L1, Z-Leu-Arg-MCA fluorescence; inhibition, % at 5.96 µM; 300,000 compounds, 0.49% hits; AID 1906, 2009;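 active = inhibition above the mean of all tested compounds plus 3 SD, set per screening campaign, cut at about 17% in these data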;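 also: 0% = plate median of test compound wells and 100% = 1 µM Z-Phe-Ala-diazomethylketone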
IMP-1 inh-2: IMP-1 metallo-beta-lactamase inhibitors, confirmation, selectivity assay for selective VIM-2 inhibitor project, biochemical, epi-absorbance readout, triplicate. 1,300 tested, under 10 active. shares compounds with VIM-2 inhibitor. purified IMP-1, nitrocefin hydrolysis, epi-absorbance fluorescence. AID 1856, 2009. inhibition, % at 5.6 µM; call rule not given here;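 also: 0% = enzyme with vehicle and 100% = vehicle without enzyme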
VIM-2 FRET inh: VIM-2 inhibitors in FRET format, confirmation, artefact control for selective VIM-2 inhibitor project, biochemical, epi-absorbance artifact exclusion. shares compounds with VIM-2 inhibitor. purified VIM-2, CCF2 FRET substrate hydrolysis. inhibition, % at 5.6 µM. 1,300 compounds, 23% hits. AID 1857, 2009;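 active = inhibition above the mean of all tested compounds plus 3 SD, cut at about 19% in these data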;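 also: 0% = VIM-2 plus DMSO and 100% = no enzyme wells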
TEM-1 inh: TEM-1 serine beta-lactamase inhibitors, counter-screen for VIM-2 inhibitor project, biochemical, epi-absorbance, HTS | shares compounds with VIM-2 inhibitor | Purified TEM-1, nitrocefin hydrolysis, epi-absorbance fluorescence | inhibition, % at 5.6 µM | 1,300 compounds, 3% hits | AID 1866, 2009;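 active = inhibition above that campaign's mean inhibition plus 3 SD, cut at about 0.46% in these data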;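 also: 0% = TEM-1 with DMSO and 100% = TEM-1 with 100 µM potassium clavulanate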
VIM-2 confirm 2: VIM-2 metallo-beta-lactamase inhibitors, confirmation, biochemical, epi-absorbance, hits shared with IMP-1 screen | purified VIM-2, nitrocefin hydrolysis | inhibition, % at 5.6 µM | 1,300 compounds, 96% hits | shares compounds with VIM-2 inhibitor;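 active = inhibition of the VIM-2 beta-lactamase enzyme above about 11% from the earlier first-round screen, limit read from the data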;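 also: 0% = VIM-2 with DMSO and 100% = buffer wells without enzyme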
The depositor's hits bear a star; i = inactive; · = no result given. In the library only some 1.9% were active in any assay of this set; here they are far more common.

SMILES	T cell modulator	SUMO HTRF inh	pCIP destab	IMP-1 inh-1	VIM-2 inhibitor	Fh CTSL1 inh	IMP-1 inh-2	VIM-2 FRET inh	TEM-1 inh	VIM-2 confirm 2
C=CCNC(=S)N/N=C(\C)c1ccc(-n2ccnc2)cc1	360	17	4	-1	66*	1	-3	-7	-8	80*
CCN(CC)CCNC(=O)c1ccc2c(c1NCCO)C(=O)c1ccccc1C2=O	200	10	36*	-1	14*	10	-5	2	-8	20*
CCc1nc2cc(C)nn2c2nc3ccccc3n12	408	-2	6	0	16*	5	-3	4	-5	26*
Cn1c(=O)c2c(nc(N3CCCCC3)n2CCNC2=NCCC2)n(C)c1=O	217	10	-4	0	20*	2	-3	2	-6	36*
Cc1cc(Nc2cc(F)ccc2C)n2nc(C)nc2n1	714	5	-3	0	5	-2	·	·	·	·
Cc1ccc(C)c(S(=O)(=O)N2CCCN(C)CC2)c1	334	-2	-15	0	1	4	·	·	·	·
CCOC(=O)c1sc2nc(C)nc(NCc3cccnc3)c2c1C	206	1	-6	-3	24*	5	-3	-4	-6	50*
CC1=CCC(C(=O)O)(C(=O)N/N=C/c2cccs2)C(c2ccc([N+](=O)[O-])cc2)C1 (stereo not given)	186	-1	-9	-4	31*	1	-4	9	-6	7
COc1cc(Oc2nc(C(F)(F)F)nc3ccccc23)ccc1C=O	244	-2	4	-1	14*	0	-3	-4	-5	24*
Cc1cc(-c2c(C)[nH]n(-c3ccccc3)c2=O)n[nH]1	143	-13	-8	-4	-1	-3	·	·	·	·
CCc1cc(=O)oc2c(C)c(OCC(=O)NC3CC(C)(C)NC(C)(C)C3)ccc12	182	3	9	-4	14*	-4	-2	-1	-9	22*
COC(=O)[C@]1(C)N[C@H](CN(C)S(=O)(=O)c2ccc(OC(F)(F)F)cc2)[C@@H]2C(=O)N(Cc3ccccc3)C(=O)[C@@H]21	238	·	·	·	·	·	·	·	·	·
Cc1c(N2C(=O)C3C4C=CC(C4)C3C2=O)c(=O)n(-c2ccccc2)n1C (stereo not given)	502	14	-1	0	1	1	·	·	·	·
C=C1CSc2nc(=O)c3c4c(sc3n21)CCCC4	366	15	-8	-2	14*	3	-3	-1	-7	33*
CC1CCN(c2[nH]c(=S)c(C#N)c3c2CCCC3)CC1	451	29	-7	-4	1	0	·	·	·	·
Cc1ccc(-n2nc3cc(C)c(N)cc3n2)cc1	372	27	-32	-2	0	5	·	·	·	·
Cc1ccc(-n2ncc3c2CCCC3NC(=O)CCc2cnccn2)cc1C (stereo not given)	330	0	4	-2	-1	2	·	·	·	·
Fc1ccc(Nc2nc(N3CCOCC3)nc(N3CCOCC3)n2)cc1Cl	353	3	-15	0	0	-3	·	·	·	·
C[n+]1cccc(/C=N/Nc2nc(Cl)c(C#N)c(Cl)c2Cl)c1	241	10	-4	-3	41*	-1	-3	32*	-6	57*
CCN1CCN(C(=O)Cn2nc(-c3ccc(Cl)cc3)ccc2=O)CC1	263	12	7	-3	23*	-2	-4	-3	-6	27*
CCOC(=O)Cn1c2ccccc2c2nc(C)sc21	361	11	9	-1	-1	1	·	·	·	·
Cc1ccc2c(c1)N(C(=O)CCC(=O)NC1CCN(Cc3ccccc3)CC1)CC(C)O2 (stereo not given)	i	-5	5	3	-3	2	·	·	·	·
Cc1cc(=O)oc2cc(OCC(=O)NC3CC(C)(C)NC(C)(C)C3)c(Cl)cc12	528	6	-1	-1	1	1	·	·	·	·
CCC(C)C(NC(=O)C1CCC(C)CC1)C(=O)NCCc1ccc(S(N)(=O)=O)cc1 (stereo not given)	229	1	-9	-1	0	0	·	·	·	·
O=C(CCn1cnc2ccccc21)N=Nc1c(O)[nH]c2ccccc12	350	3	-13	-4	36*	3	-5	-8	-7	53*
SMILES	T cell modulator	SUMO HTRF inh	pCIP destab	IMP-1 inh-1	VIM-2 inhibitor	Fh CTSL1 inh	IMP-1 inh-2	VIM-2 FRET inh	TEM-1 inh	VIM-2 confirm 2
O=C(c1ccccc1)C1CCN(C(=O)c2c(F)cccc2F)CC1	213	-2	5	-1	-1	0	·	·	·	·
CC(NC(=O)COc1ccccc1Cl)c1ccccc1 (stereo not given)	106	20	-9	-2	-2	-1	·	·	·	·
CCN1CCc2c(sc(NC(=O)c3ccc(S(=O)(=O)N4CCOCC4)cc3)c2C(N)=O)C1	615	-2	-6	-2	3	-3	·	·	·	·
CC(C)Oc1ccc(Cn2c(-c3ccco3)n[nH]c2=S)cc1	161	-9	-14	-6	16*	-1	-3	45*	-10	27*
COc1cc(/C=N/NC(=O)c2cccc(C)c2)ccc1OCC(=O)Nc1ccccc1	450	·	·	·	·	1	·	·	·	·
COc1cc(OC)c(-c2nn3c(-c4ccco4)nnc3s2)cc1OC	·	33	-9	4	36*	·	-2	-5	-4	42*
O=c1[nH]c(SCc2n[nH]c(=S)n2-c2ccccc2)nc2sc3c(c12)CCC3	483	10	-11	-2	21*	3	-3	45*	-9	29*
CCCc1cc(=O)n2[nH]c(NCc3ccc(OC)c(OC)c3)nc2n1	593	-2	-2	-3	-2	-3	·	·	·	·
CC(/C=C\c1ccccc1)=C/C(=O)O	397	11	-10	-2	-2	2	·	·	·	·
